Reference: ChEMBL document CHEMBL1144522, “Novel C2-C3' N-peptide linked macrocyclic taxoids. Part 2: synthesis and biological activities of docetaxel analogues with a peptide side chain at C2 and their macrocyclic derivatives” (Bioorg Med Chem, 2007)
Activity calls are given as the source filed them. No cut-off for these calls is given here. *1 amine or outer side, *2 acyl side, *3 side chain or, on linkers, in order; H or OH if unused. Where a SMILES comes first, the peptide text is derived from it. Bridges are numbered along the chain shown (N, C = ends). [ ]: non-standard residue; d: D form. The star is where a group is joined. ξ: configuration not given here. X1 = CC(=O)O[C@@]12COC1C[C@H](O)[C@@]1(C)C(=O)[C@H](O)C3=C(C)[C@@H](OC(=O)[C@H](O)[C@@H](NC(=O)[*:1])c4ccccc4)C[C@@](O)([C@@H](O[*:2])C21)C3(C)C; ξD = NC(CC(=O)O)C(=O)O; OtBu = CC(C)(C)O*

Key:
KB = test: Cytotoxicity against human KB cells after 72 hrs; type: cell-based; details: for Activity: human, kb; for IC50: Homo sapiens, KB
How it was run: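 Cell proliferation measured after 72 h incubation with compound. IC50 is the drug concentration that inhibits proliferation by 50%. Run by an established literature protocol.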

Tubulin (Homo sapiens) = Tubulin (Homo sapiens) (UniProt P68371+Q9H4B7+P0DPH7+P68366+Q13509+Q71U36+P04350+Q3ZCM7+P07437+P68363+Q9BQE3+Q6PEY2+Q13885+Q9BVA1+Q9BUF5); test: (§1) Tubulin interaction assessed as inhibition of cold-induced microtubule disassembly; type: protein-complex assay
How it was run: (§2)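 Microtubular protein was purified from mammalian brain. The assay followed the rate of microtubule disassembly. IC50 is the concentration that inhibits that rate by 50%. Run by an established literature protocol.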

Tubulin = test: as §1; type: protein-complex assay, Homo sapiens; how it was run: as §2

Row | Activity (Tubulin (Homo sapiens)) | IC50 (Tubulin) [nM] | Compound | Activity (KB) | IC50 (KB) [nM]
1 | inactive | – | CC(=O)O[C@@]12COC1C[C@H](O)[C@@]1(C)C(=O)[C@H](O)C3=C(C)[C@@H](OC(=O)[C@H](O)[C@@H](NC(=O)OC(C)(C)C)c4ccccc4)C[C@@](O)([C@@H](OC(=O)[C@@H]4CCCN4C(=O)CNC(=O)CN)C21)C3(C)C (some centres undefined) | Not Active | –
2 | – | – | CC(=O)O[C@@]12COC1C[C@H](O)[C@@]1(C)C(=O)[C@H](O)C3=C(C)[C@@H]4C[C@@](O)([C@@H](OC(=O)c5cccc(c5)NC(=O)CNC(=O)CNC(=O)[C@@H]5CCCN5C(=O)[C@H](C(C)C)NC(=O)N[C@@H](c5ccccc5)[C@@H](O)C(=O)O4)C21)C3(C)C (some centres undefined) | Non-toxic | –
3 | inactive | – | CC(=O)O[C@@]12COC1C[C@H](O)[C@@]1(C)C(=O)[C@H](O)C3=C(C)[C@@H](OC(=O)[C@H](O)[C@@H](NC(=O)NCC(=O)N[C@@H](COCc4ccccc4)C(=O)N[C@@H](Cc4ccc(OCc5ccccc5)cc4)C(=O)OCc4ccccc4)c4ccccc4)C[C@@](O)([C@@H](OCc4ccccc4)C21)C3(C)C (some centres undefined) | – | 90
4 | – | 2600 | COC(=O)[C@@H](CCSC)NC(=O)[C@H](Cc1ccccc1)NC(=O)[C@@H](NC(=O)N[C@@H](c1ccccc1)[C@@H](O)C(=O)O[C@H]1C[C@@]2(O)[C@@H](OCc3ccccc3)C3[C@]4(OC(C)=O)COC4C[C@H](O)[C@@]3(C)C(=O)[C@H](O)C(=C1C)C2(C)C)C(C)C (some centres undefined) | – | –
5 | – | – | CC(=O)O[C@@]12COC1C[C@H](O)[C@@]1(C)C(=O)[C@H](O)C3=C(C)[C@@H]4C[C@@](O)([C@@H](OC(=O)CNC(=O)CNC(=O)[C@@H]5CCCN5C(=O)[C@H](C(C)C)NC(=O)N[C@@H](c5ccccc5)[C@@H](O)C(=O)O4)C21)C3(C)C (some centres undefined) | Non-toxic | –
6 | – | 500 | CC(=O)O[C@@]12COC1C[C@H](O)[C@@]1(C)C(=O)[C@H](O)C3=C(C)[C@@H](OC(=O)C(O)[C@@H](NC(=O)N[C@H](C(=O)N4CCC[C@H]4C(=O)NCC(=O)NCC(=O)OCc4ccccc4)C(C)C)c4ccccc4)C[C@@](O)([C@@H](OC(=O)c4cccc([N+](=O)[O-])c4)C21)C3(C)C (some centres undefined) | – | > 10000
7 | – | 1000 | CC(=O)O[C@@]12COC1C[C@H](O)[C@@]1(C)C(=O)[C@H](O)C3=C(C)[C@@H](OC(=O)[C@H](O)[C@@H](NC(=O)NCC(=O)N[C@@H](CO)C(=O)N[C@@H](Cc4ccc(O)cc4)C(=O)O)c4ccccc4)C[C@@](O)([C@@H](OCc4ccccc4)C21)C3(C)C (some centres undefined) | – | 1050
8 | – | 51000 | CC(=O)O[C@@]12COC1C[C@H](O)[C@@]1(C)C(=O)[C@H](O)C3=C(C)[C@@H](OC(=O)[C@H](O)[C@@H](NC(=O)OC(C)(C)C)c4ccccc4)C[C@@](O)([C@@H](OC(=O)CN)C21)C3(C)C (some centres undefined) | – | > 10000
9 | – | 600 | CC(=O)O[C@@]12COC1C[C@H](O)[C@@]1(C)C(=O)[C@H](O)C3=C(C)[C@@H](OC(=O)C(O)C(NC(=O)N[C@H](C(=O)N4CCC[C@H]4C(=O)NCC(=O)O)C(C)C)c4ccccc4)C[C@@](O)([C@@H](OCc4ccccc4)C21)C3(C)C (some centres undefined) | – | > 10000
10 | – | 1000 | CC(=O)O[C@@]12COC1C[C@H](O)[C@@]1(C)C(=O)[C@H](O)C3=C(C)[C@@H](OC(=O)C(O)[C@@H](NC(=O)N[C@H](C(=O)N4CCC[C@H]4C(=O)NCC(=O)NCC(=O)O)C(C)C)c4ccccc4)C[C@@](O)([C@@H](OC(=O)c4cccc(N)c4)C21)C3(C)C (some centres undefined) | – | > 10000
11 | – | 500 | CC(=O)O[C@@]12CO[C@@H]1C[C@H](O)[C@@]1(C)C(=O)[C@H](O)C3=C(C)[C@@H](OC(=O)[C@H](O)[C@@H](NC(=O)OC(C)(C)C)c4ccccc4)C[C@@](O)([C@@H](OC(=O)c4ccccc4)[C@H]21)C3(C)C [DOCETAXEL] | – | 0.1
12 | inactive | – | CC(=O)O[C@@]12COC1C[C@H](O)[C@@]1(C)C(=O)[C@H](O)C3=C(C)[C@@H](OC(=O)[C@H](O)[C@@H](NC(=O)OC(C)(C)C)c4ccccc4)C[C@@](O)([C@@H](OC(=O)[C@@H](NC(=O)[C@@H]4CCCN4C(=O)CNC(=O)CN)C(C)C)C21)C3(C)C (some centres undefined) | Not Active | –
13 | – | – | COC(=O)[C@H](CCSC)NC(=O)[C@H](Cc1ccccc1)NC(=O)[C@@H](NC(=O)N[C@@H](c1ccccc1)[C@@H](O)C(=O)O[C@H]1C[C@@]2(O)[C@@H](OCc3ccccc3)C3[C@]4(OC(C)=O)COC4C[C@H](O)[C@@]3(C)C(=O)[C@H](O)C(=C1C)C2(C)C)C(C)C (some centres undefined) | – | 1100
14 | – | 800 | CC(=O)O[C@@]12COC1C[C@H](O)[C@@]1(C)C(=O)[C@H](O)C3=C(C)[C@@H](OC(=O)[C@H](O)[C@@H](NC(=O)N[C@H](C(=O)OCc4ccccc4)C(C)C)c4ccccc4)C[C@@](O)([C@@H](OCc4ccccc4)C21)C3(C)C (some centres undefined) | – | 4
15 | – | – | CC(=O)O[C@@]12COC1C[C@H](O)[C@@]1(C)C(=O)[C@H](O)C3=C(C)[C@@H]4C[C@@](O)([C@@H](OC(=O)CNC(=O)C(CC(=O)OC(C)(C)C)NC(=O)CNC(=O)CNC(=O)[C@@H]5CCCN5C(=O)[C@H](C(C)C)NC(=O)N[C@@H](c5ccccc5)[C@@H](O)C(=O)O4)C21)C3(C)C (some centres undefined) (VPGG[ξD](OtBu)G; linker N-C via X1) | Non-toxic | –
16 | inactive | – | CC(=O)O[C@@]12COC1C[C@H](O)[C@@]1(C)C(=O)[C@H](O)C3=C(C)[C@@H](OC(=O)[C@H](O)[C@@H](NC(=O)OC(C)(C)C)c4ccccc4)C[C@@](O)([C@@H](OC(=O)CNC(=O)CN)C21)C3(C)C (some centres undefined) | Not Active | –

Row | Compound | Activity (Tubulin (Homo sapiens)) | IC50 (Tubulin) [nM] | Activity (KB) | IC50 (KB) [nM]
17 | CC(=O)O[C@@]12COC1C[C@H](O)[C@@]1(C)C(=O)[C@H](O)C3=C(C)[C@@H](OC(=O)[C@H](O)[C@@H](NC(=O)OC(C)(C)C)c4ccccc4)C[C@@](O)([C@@H](OC(=O)CNC(=O)Oc4ccccc4)C21)C3(C)C (some centres undefined) | inactive | – | – | 90
